Assay results: ChEMBL document CHEMBL1156315, “Discovery of a novel sulfonamide-pyrazolopiperidine series as potent and efficacious gamma-secretase inhibitors” (Bioorg Med Chem Lett, 2010)

Key:
[1] = biological target: Gamma-secretase; test: Inhibition of gamma-secretase-mediated APP cleavage in human IMR-32 cells assessed as amyloid beta40 level after 2 hrs by ELISA; assay type: cell-based
[2] = biological target: Gamma-secretase; test: Inhibition of gamma-secretase-mediated notch cleavage in human IMR-32 cells after 2 hrs by ELISA; assay type: cell-based
[3] = biological target: Gamma-secretase; test: Inhibition of gamma-secretase-mediated notch cleavage in human SNC cells by ELISA; assay type: cell-based
[4] = biological target: Gamma-secretase (Homo sapiens) (UniProt Q96BI3+Q9NZ42+Q8WW43+P49768+Q92542+P49810); test: Inhibition of gamma-secretase-mediated APP cleavage in human SNC cells by ELISA; assay type: cell-based
[5] = (§1) Metabolic stability in human liver microsomes assessed as compound remaining after 30 mins in presence of 1 mM NADPH; assay type: ADME, Microsome; details: liver microsomes, read-out: Stability
In short: (§2)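 Liver microsomes (0.5 mg protein) in phosphate buffer with 1 mM NADPH, incubated 30 min at 37 °C; read-out is the percentage of parent compound remaining.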

[6] = (§3) Metabolic stability in human liver microsomes assessed as compound remaining after 30 mins in presence of 1 mM UDPGA, 100 mM MgCl2 and 25 ug/ml alamethacin; assay type: ADME, Microsome; details: liver microsomes, read-out: Stability
In short: (§4)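 Glucuronidation conditions: liver microsomes (0.5 mg protein) in phosphate buffer with 1 mM UDPGA, 100 mM MgCl₂ and alamethacin, 30 min at 37 °C; the percentage of compound remaining is reported.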

[7] = tested on: Liver microsomes; test: as §3; assay type: ADME, Microsome; details: microsomes, 0.5 h; in short: as §4
[8] = tested on: Liver microsomes; test: as §1; assay type: ADME, Microsome; details: microsomes, 0.5 h; in short: as §2
[9] = Ratio of drug level in FVB mouse brain to plasma; assay type: ADME, cell-free
In short: (§5)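 Wild-type FVB mice received a single 5 mg/kg oral dose. Brain Aβ40 reduction and the brain/plasma compound ratio were determined 3 h post-dose.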

[10] = tested on: Mus musculus; test: Neuroprotective activity in FVB mouse brain assessed as reduction in amyloid beta 40 level at 5 mg/kg, po after 3 hrs; assay type: functional; parameters: scale not given: the % may be the effect or the level left; in short: as §5

| SMILES | IC50 [1] | IC50 [2] | IC50 [3] | ED50 [4] | remaining at 0.5 h [5] | remaining at 0.5 h [6] | Stability [7] | Stability [8] | Kp [9] | Activity [10] |
| --- | --- | --- | --- | --- | --- | --- | --- | --- | --- | --- |
| O=S(=O)(c1ccc(Cl)cc1)N1CCc2n[nH]cc2C1CO (stereo not drawn) | 557 nM | 8660 nM | > 40000 nM | 3130 nM | 84% |  |  |  |  |  |
| O=S(=O)(c1ccc(Cl)cc1)N1CCCCC1 | > 30000 nM |  |  |  |  |  |  |  |  |  |
| O=S(=O)(c1ccc(Cl)cc1)N1Cc2c[nH]nc2CC1c1cncnc1 (stereo not drawn) | 536 nM | 10400 nM | > 40000 nM | 400 nM | 67% | 70% |  |  |  |  |
| O=S(=O)(c1ccc(Cl)cc1)N1CCc2[nH]ncc2C1c1cncnc1 (stereo not drawn) | 12 nM | 120 nM | 2310 nM |  | 50% | 85% |  |  |  |  |
| CCOC(=O)C1c2c[nH]nc2CCN1S(=O)(=O)c1ccc(Cl)cc1 (stereo not drawn) | 10.2 nM | 204 nM | 10300 nM | 137 nM | 1% | 1% |  |  |  |  |
| CCOC(=O)C1Cc2n[nH]cc2CN1S(=O)(=O)c1ccc(Cl)cc1 (stereo not drawn) | 431 nM | 5850 nM | > 40000 nM | 1420 nM | 8% |  |  |  |  |  |
| O=S(=O)(c1ccc(Cl)cc1)N1Cc2c[nH]nc2CC1c1ccccc1 (stereo not drawn) | 7.7 nM | 598 nM | 6510 nM | 55.3 nM | 5% | 8% |  |  |  |  |
| CC[C@H]1Cc2n[nH]cc2[C@@H](CC)N1S(=O)(=O)c1ccc(Cl)cc1.Cl | 62.6 nM |  | 6850 nM |  |  |  | 1% | 0% |  |  |
| C[C@@H]1CCC[C@H](C)N1S(=O)(=O)c1ccc(Cl)cc1 | 1000 nM |  |  |  |  |  |  |  |  |  |
| O=S(=O)(c1ccc(Cl)cc1)N1CCc2n[nH]cc2C1c1cncnc1 (stereo not drawn) |  |  |  | 47.1 nM |  |  |  |  |  |  |
| CC[C@H]1Cc2n[nH]cc2[C@@H](c2ccc(Cl)cc2)N1S(=O)(=O)c1ccc(Cl)cc1 (racemic) | 3.7 nM | 75.5 nM | 1570 nM | 16.7 nM | 10% | 31% |  |  |  |  |
| CC[C@@H]1c2c[nH]nc2C[C@H](c2ccc(Cl)cc2)N1S(=O)(=O)c1ccc(Cl)cc1 (racemic) | 22.4 nM | 126 nM | 15500 nM | 182 nM | 4% | 25% |  |  |  |  |
| O=S(=O)(c1ccc(Cl)cc1)N1Cc2c[nH]nc2CC1Cc1ccccc1 (racemic) | 80.9 nM | 1550 nM | 16600 nM | 340 nM | 3% |  |  |  |  |  |
| CN(C)C(=O)OCC1c2c[nH]nc2CCN1S(=O)(=O)c1ccc(Cl)cc1 (racemic) | 350 nM | 8250 nM | > 40000 nM | 5320 nM | 15% | 59% |  |  |  |  |
| CC[C@H]1Cc2n[nH]cc2CN1S(=O)(=O)c1ccc(Cl)cc1 (racemic) | 1.01 nM | 15.3 nM | 736 nM | 19 nM | 18% |  |  |  |  |  |
| CC1CCCCN1S(=O)(=O)c1ccc(Cl)cc1 (racemic) | 8280 nM |  |  |  |  |  |  |  |  |  |

| SMILES | IC50 [1] | IC50 [2] | IC50 [3] | ED50 [4] | remaining at 0.5 h [5] | remaining at 0.5 h [6] | Stability [7] | Stability [8] | Kp [9] | Activity [10] |
| --- | --- | --- | --- | --- | --- | --- | --- | --- | --- | --- |
| CCC1CCCCN1S(=O)(=O)c1ccc(Cl)cc1 (racemic) | 2000 nM |  |  |  |  |  |  |  |  |  |
| CCCC1CCCCN1S(=O)(=O)c1ccc(Cl)cc1 (racemic) | 1700 nM |  |  |  |  |  |  |  |  |  |
| O=S(=O)(c1ccc(Cl)cc1)N1CCCCC1c1ccccc1 (racemic) | 760 nM |  |  |  |  |  |  |  |  |  |
| CC(C)C1Cc2n[nH]cc2CN1S(=O)(=O)c1ccc(Cl)cc1 (racemic) | 16.1 nM | 87 nM | 6760 nM | 86 nM | 5% |  |  |  |  |  |
| O=S(=O)(c1ccc(Cl)cc1)N1Cc2c[nH]nc2CC1c1nccs1 (racemic) | 244 nM | 5750 nM | 33600 nM | 1270 nM | 54% | 8% |  |  |  |  |
| O=S(=O)(c1ccc(Cl)cc1)N1CCc2n[nH]cc2C1c1nccs1 (racemic) | 29.1 nM | 858 nM | 6530 nM | 139 nM | 57% |  |  |  |  |  |
| O=S(=O)(c1ccc(Cl)cc1)N1Cc2cn[nH]c2CC1c1ccc(Cl)cc1 (racemic) | 3.4 nM | 311 nM | 2590 nM |  | 12% | 33% |  |  |  |  |
| O=S(=O)(c1ccc(Cl)cc1)N1Cc2cn[nH]c2CC1c1ccc(F)cc1 (racemic) | 5.4 nM | 481 nM | 5320 nM |  | 6% |  |  |  |  |  |
| O=S(=O)(c1ccc(Cl)cc1)N1Cc2cn[nH]c2CC1c1cccc(F)c1 (racemic) | 8.3 nM | 662 nM | 11400 nM |  | 14% | 0% |  |  |  |  |
| O=S(=O)(c1ccc(Cl)cc1)N1Cc2c[nH]nc2CC1c1cc(F)cc(F)c1 (racemic) | 9.7 nM | 776 nM | 14100 nM | 60.1 nM | 3% | 0% |  |  |  |  |
| CC[C@H]1Cc2n[nH]cc2[C@@H](CC)N1S(=O)(=O)c1ccc(Cl)cc1 (racemic) |  |  |  | 1.27 nM |  |  |  |  |  |  |
| O=S(=O)(c1ccc(Cl)cc1)N1Cc2c[nH]nc2CC1c1ccc(Cl)cc1 (racemic) |  |  |  | 17.5 nM |  |  |  |  |  |  |
| O=S(=O)(c1ccc(Cl)cc1)N1Cc2c[nH]nc2CC1c1ccc(F)cc1 (racemic) |  |  |  | 28 nM |  |  |  |  |  |  |
| O=S(=O)(c1ccc(Cl)cc1)N1Cc2c[nH]nc2CC1c1cccc(F)c1 (racemic) |  |  |  | 47.1 nM |  |  |  |  |  |  |
| CC[C@H]1Cc2n[nH]cc2[C@@H](CC)N1S(=O)(=O)c1ccc(Cl)cc1 (racemic) [ENT A] | 0.48 nM | 5 nM | 123 nM |  |  | 2% |  | 1% |  |  |
| CC[C@H]1Cc2n[nH]cc2[C@@H](CC)N1S(=O)(=O)c1ccc(Cl)cc1 [ENT A] | 0.35 nM | 5.8 nM | 70 nM |  |  |  | 1% |  | 0.8 | 25% |
